[ ]: non-standard residue; d: D form. Ahx = NCCCCCC(=O)O
T1: RHAMM:HA interaction, immobilized recombinant RHAMM (Mus musculus, UniProt Q00547)
T1 sequence (Q00547 with tags, fused parts or gaps): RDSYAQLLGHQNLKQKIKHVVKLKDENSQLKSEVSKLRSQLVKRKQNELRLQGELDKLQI

T2: peptide 14b (FTEAESNMNDLV)
T2 peptide: Ac-C[Ahx]FTEAESNMNDLV-NH2

T3: peptide 2b (VEGEGEEEGEEY)
T3 peptide: Ac-C[Ahx]VEGEGEEEGEEY-NH2

T4: peptide 10b (EEDFGEEAEEEA)
T4 peptide: Ac-C[Ahx]EEDFGEEAEEEA-NH2

B1: Recombinant protein RHAMM-CT (aa. 706–767) (domain or fragment)
chain: T1 sequence (Q00547 with tags, fused parts or gaps)

Tests used:
[1] = test system: PC3MLN4 cells; assay: Anchorage independent growth; assay type: cell-based, human
[2] = test system: PC3MLN4 cells; assay: Cell invasion assay; assay type: cell-based, human; details: 10 µg/mL, 48 hrs, compared to scrambled peptide control
Method in brief: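 Gelatin invadopodia assay: PC3MLN4 cells are plated at 50% confluency on Cy3-gelatin-coated chamber slides in growth medium with test peptide or scrambled control peptide (10 µg/mL each). After 48 h, cells are fixed, stained with FITC-phalloidin and DAPI, and imaged by confocal microscopy to assess degradation of the fluorescent matrix.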

[3] = test system: PC3MLN4 cells; assay: Cell adhesion on invasion assay substrates; assay type: cell-based, human; details: PC3MLN4 on the invasion assay substrates (not shown)
[4] = biological target: T1, RHAMM:HA interaction, immobilized recombinant RHAMM; assay: Competitive ELISA, fluorescein-labelled peptides vs HA; assay type: binding; details: summary of the competitive ELISA results
[5] = biological target: T2, peptide 14b (FTEAESNMNDLV); assay: SPR
[6] = biological target: T3, peptide 2b (VEGEGEEEGEEY); assay: SPR
[7] = biological target: T4, peptide 10b (EEDFGEEAEEEA); assay: SPR

Row | Molecule | Effect on anchorage independent proliferation [1] | Inhibition of the ability to degrade collagen [2] | Inhibition of cell adhesion [3] | Overall efficiency at competing with HA for binding to RHAMM [4] | Kd [5] | Kd [6] | Kd [7]
1 | FTEAESNMNDLV [14a] | marginal effects | 80% | no observed inhibition | most efficient at competing with HA |  |  | 
2 | EAFEDEEEEIDG [12a] |  |  |  | most efficient at competing with HA |  |  | 
3 | B1 |  |  |  |  | 30 nM | 24 nM | 32 nM
